Test results from ChEMBL document CHEMBL1143881, “Sulfonamidolactam inhibitors of coagulation factor Xa” (Bioorg Med Chem Lett, 2008).

Key:
Coagulation factor X = Coagulation factor X (Homo sapiens, UniProt P00742); experiment: Inhibition of human factor 10a
Procedure, shortened: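 Inhibition constant (Ki) measured against purified human factor Xa; each value is the average of two independent experiments (n = 2).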

Plasma = experiment: Anticoagulant efficacy in human citreated plasma assessed as concentration required to double prothrombin time; type: functional
[1] = Clearance in dog; type: ADME, organism-based, Canis lupus familiaris; conditions: in vivo
[2] = Half life in dog; type: ADME, organism-based, Canis lupus familiaris; conditions: in vivo
[3] = Oral bioavailability in dog; type: ADME, organism-based, Canis lupus familiaris; conditions: in vivo
[4] = Selectivity for human factor 10a over thrombin
[5] = Selectivity for human factor 10a over trypsin
[6] = Apparent permeability across human Caco-2 cells; type: ADME, cell-based
[7] = Selectivity for human factor 10a over factor 7a

Sequence of Coagulation factor X (P00742 41-179 limits assumed): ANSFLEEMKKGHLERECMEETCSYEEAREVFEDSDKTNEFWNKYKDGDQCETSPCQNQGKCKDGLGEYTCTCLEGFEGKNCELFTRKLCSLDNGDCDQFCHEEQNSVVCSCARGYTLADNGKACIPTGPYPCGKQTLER
Sequence of Coagulation factor X (P00742 235-488 limits assumed): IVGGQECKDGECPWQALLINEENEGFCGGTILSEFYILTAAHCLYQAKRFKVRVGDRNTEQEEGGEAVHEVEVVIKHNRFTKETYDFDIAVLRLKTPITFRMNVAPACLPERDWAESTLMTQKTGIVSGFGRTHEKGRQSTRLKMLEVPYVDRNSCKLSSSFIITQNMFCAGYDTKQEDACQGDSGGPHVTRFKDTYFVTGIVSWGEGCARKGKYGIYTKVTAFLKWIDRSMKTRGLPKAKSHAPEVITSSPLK

Row | Ki (Coagulation factor X) | clearance [1] | half-life [2] | bioavailability [3] | Selectivity ratio [4] | Selectivity ratio [5] | Papp [6] | Selectivity ratio [7] | SMILES | PT (Plasma)
1 | 0.016 nM | 19.8 mL/min/kg | 6.45 h | 4% | > 1000 | > 1000 | – | – | CN(C)CCN(C)C(=O)CN([C@H]1CCCN(c2ccc(-n3ccccc3=O)cc2F)C1=O)S(=O)(=O)c1ccc2cc(Cl)ccc2c1 | 1.7 µM
2 | 16 nM | – | – | – | > 1000 | > 1000 | – | – | O=C1C(NS(=O)(=O)c2ccc3cc(Cl)ccc3c2)CCCN1c1ccc(N2CCCCC2)cc1F (configuration not stated) | –
3 | 0.05 nM | – | – | – | > 1000 | > 1000 | 2 ×10⁻⁶ cm/s | – | O=C1C(NS(=O)(=O)c2cc3ccc(Cl)nc3s2)CCCN1c1ccc(-n2ccccc2=O)cc1 (configuration not stated) | 15 µM
4 | 100 nM | – | – | – | > 1000 | > 1000 | – | – | COc1cccc(S(=O)(=O)NC2CCCN(c3ccc(-c4ccccc4S(C)(=O)=O)cc3F)C2=O)c1 (configuration not stated) | –
5 | 0.1 nM | – | – | – | > 1000 | > 1000 | – | – | NC(=O)CN(C1CCCN(c2ccc(-n3ccccc3=O)cc2)C1=O)S(=O)(=O)c1cc2ccc(Cl)nc2s1 (configuration not stated) | 4.8 µM
6 | 2.3 nM | – | – | – | > 1000 | > 1000 | – | – | CS(=O)(=O)c1ccccc1-c1ccc(N2CCCC(N(CCCO)S(=O)(=O)c3ccc4cc(Cl)ccc4c3)C2=O)c(F)c1 (configuration not stated) | 208 µM
7 | 0.11 nM | – | – | – | > 1000 | > 1000 | – | – | O=C1C(NS(=O)(=O)c2ccc3cc(Cl)ccc3c2)CCCN1c1ccc(-n2ccccc2=O)cc1F (configuration not stated) | 35 µM
8 | 160 nM | – | – | – | > 1000 | > 1000 | – | – | Cc1c(S(=O)(=O)NC2CCCN(c3ccc(-c4ccccc4S(C)(=O)=O)cc3F)C2=O)sc2ccc(Cl)cc12 (configuration not stated) | –
9 | 420 nM | – | – | – | > 1000 | > 1000 | – | – | CS(=O)(=O)c1ccccc1-c1ccc(N2CCCC(NS(=O)(=O)c3ccc(C#N)cc3)C2=O)c(F)c1 (configuration not stated) | –
10 | 44.5 nM | – | – | – | > 1000 | > 1000 | – | – | CS(=O)(=O)c1ccccc1-c1ccc(N2CCCC(NS(=O)(=O)c3ccc(F)cc3)C2=O)c(F)c1 (configuration not stated) | –
11 | 19 nM | – | – | – | > 1000 | > 1000 | – | – | CS(=O)(=O)c1ccccc1-c1ccc(N2CCCC(NS(=O)(=O)c3ccc4onc(N)c4c3)C2=O)c(F)c1 (configuration not stated) | –
12 | 0.35 nM | – | – | – | > 1000 | > 1000 | – | – | COC(=O)C[N+](C)(C)Cc1nccn1-c1ccc(N2CCCC(NS(=O)(=O)c3ccc4cc(Cl)ccc4c3)C2=O)c(F)c1 (configuration not stated) | 13 µM
13 | 0.013 nM | – | – | – | > 1000 | > 1000 | – | – | CN(C)CCN(C)C(=O)CN(C1CCCN(c2ccc(-n3ccccc3=O)cc2F)C1=O)S(=O)(=O)c1cc2ccc(Cl)nc2s1 (configuration not stated) | 2.1 µM
14 | 53 nM | – | – | – | > 1000 | > 1000 | – | – | COc1ccc(S(=O)(=O)NC2CCCN(c3ccc(-c4ccccc4S(C)(=O)=O)cc3F)C2=O)cc1 (configuration not stated) | –
15 | 260 nM | – | – | – | > 1000 | > 1000 | – | – | CS(=O)(=O)c1ccccc1-c1ccc(N2CCCC(NS(=O)(=O)c3ccc(N)nc3)C2=O)c(F)c1 (configuration not stated) | –
16 | 5.3 nM | – | – | – | > 1000 | > 1000 | – | – | CS(=O)(=O)c1ccccc1-c1ccc(N2CCCC(NS(=O)(=O)c3ccc(Cl)s3)C2=O)c(F)c1 (configuration not stated) | –
17 | 26 nM | – | – | – | > 1000 | > 1000 | – | – | CS(=O)(=O)c1ccccc1-c1ccc(N2CCCC(NS(=O)(=O)c3ccc(-c4ccon4)s3)C2=O)c(F)c1 (configuration not stated) | –
18 | 1.7 nM | – | – | – | > 1000 | > 1000 | – | – | CN(C)CCN(C)C(=O)CN(C1CCCN(c2ccc(N3CCCCC3=O)cc2F)C1=O)S(=O)(=O)c1ccc2cc(Cl)ccc2c1 (configuration not stated) | 12 µM
19 | 0.02 nM | – | – | – | > 1000 | > 1000 | – | – | CN(C)CCN(C)C(=O)CN(C1CCCN(c2ccc(-n3ccccc3=O)cc2F)C1=O)S(=O)(=O)c1ccc2cc(Cl)ccc2c1 (configuration not stated) | 3.3 µM
20 | 370 nM | – | – | – | > 1000 | > 1000 | – | – | CS(=O)(=O)c1ccccc1-c1ccc(N2CCCC(NS(=O)(=O)c3ccccc3)C2=O)c(F)c1 (configuration not stated) | –
21 | 19 nM | – | – | – | > 1000 | > 1000 | – | – | CS(=O)(=O)c1ccccc1-c1ccc(N2CCCC(NS(=O)(=O)c3ccc4cn[nH]c4c3)C2=O)c(F)c1 (configuration not stated) | –
22 | 2600 nM | – | – | – | > 1000 | > 1000 | – | – | CS(=O)(=O)c1ccccc1-c1ccc(N2CCCC(NS(=O)(=O)c3cccnc3)C2=O)c(F)c1 (configuration not stated) | –
23 | 380 nM | – | – | – | > 1000 | > 1000 | – | – | CS(=O)(=O)c1ccccc1-c1ccc(N2CCCC(NS(=O)(=O)c3cccc(Cl)c3)C2=O)c(F)c1 (configuration not stated) | –

Row | Ki (Coagulation factor X) | clearance [1] | half-life [2] | bioavailability [3] | Selectivity ratio [4] | Selectivity ratio [5] | Papp [6] | Selectivity ratio [7] | SMILES | PT (Plasma)
24 | 28 nM | – | – | – | > 1000 | > 1000 | – | – | CS(=O)(=O)c1ccccc1-c1ccc(N2CCCC(NS(=O)(=O)c3cnc4ccccc4c3)C2=O)c(F)c1 (configuration not stated) | –
25 | 2.4 nM | – | – | – | > 1000 | > 1000 | – | – | CN(C)Cc1nccn1-c1ccc(N2CCCC(NS(=O)(=O)c3ccc4cc(Cl)ccc4c3)C2=O)c(F)c1 (configuration not stated) | 13 µM
26 | 2.2 nM | – | – | – | > 1000 | > 1000 | – | – | CS(=O)(=O)c1ccccc1-c1ccc(N2CCCC(NS(=O)(=O)c3cccc4cc(Cl)ccc34)C2=O)c(F)c1 (configuration not stated) | 102 µM
27 | 270 nM | – | – | – | > 1000 | > 1000 | – | – | CS(=O)(=O)c1ccccc1-c1ccc(N2CCCC(NS(=O)(=O)c3ccc(F)c(F)c3)C2=O)c(F)c1 (configuration not stated) | –
28 | 0.043 nM | – | – | – | > 1000 | > 1000 | 3.5 ×10⁻⁶ cm/s | – | COC(=O)CN(C1CCCN(c2ccc(-n3ccccc3=O)cc2)C1=O)S(=O)(=O)c1cc2ccc(Cl)nc2s1 (configuration not stated) | 4.4 µM
29 | 0.13 nM | – | – | – | > 1000 | > 1000 | – | – | O=C(O)CN(C1CCCN(c2ccc(-n3ccccc3=O)cc2)C1=O)S(=O)(=O)c1cc2ccc(Cl)nc2s1 (configuration not stated) | 16 µM
30 | 0.88 nM | – | – | – | > 1000 | > 1000 | – | – | COC(=O)CN(C1CCCN(c2ccc(-c3ccccc3S(C)(=O)=O)cc2F)C1=O)S(=O)(=O)c1ccc2cc(Cl)ccc2c1 (configuration not stated) | 89 µM
31 | 0.21 nM | – | – | – | > 1000 | > 1000 | – | – | COC(=O)CN(C1CCCN(c2ccc(-n3ccnc3C[N+](C)(C)CC(=O)OC)cc2F)C1=O)S(=O)(=O)c1ccc2cc(Cl)ccc2c1 (configuration not stated) | 12 µM
32 | 10 nM | – | – | – | > 1000 | > 1000 | – | – | O=C1CCCCN1c1ccc(N2CCCC(NS(=O)(=O)c3ccc4cc(Cl)ccc4c3)C2=O)c(F)c1 (configuration not stated) | –
33 | 23 nM | – | – | – | > 1000 | > 1000 | – | – | CS(=O)(=O)c1ccccc1-c1ccc(N2CCCC(NS(=O)(=O)c3ccc(Cl)cc3)C2=O)c(F)c1 (configuration not stated) | –
34 | 78 nM | – | – | – | > 1000 | > 1000 | – | – | CCc1ccc(S(=O)(=O)NC2CCCN(c3ccc(-c4ccccc4S(C)(=O)=O)cc3F)C2=O)cc1 (configuration not stated) | –
35 | 200 nM | – | – | – | > 1000 | > 1000 | – | > 1000 | COc1ccc(OC2CCCN(c3ccc(-c4ccccc4S(C)(=O)=O)cc3F)C2=O)cc1 (configuration not stated) | –
36 | 730 nM | – | – | – | > 1000 | > 1000 | – | – | CS(=O)(=O)c1ccccc1-c1ccc(N2CCCC(NS(=O)(=O)c3cc(Cl)cc(Cl)c3)C2=O)c(F)c1 (configuration not stated) | –
37 | 28 nM | – | – | – | > 1000 | > 1000 | – | – | O=C1C(NS(=O)(=O)c2ccc3cc(Cl)ccc3c2)CCCN1c1ccc(-c2ccncc2)cc1F (configuration not stated) | –
38 | 450 nM | – | – | – | > 1000 | > 1000 | – | – | COc1ccc(NC2CCCN(c3ccc(-c4ccccc4S(C)(=O)=O)cc3F)C2=O)cc1 (configuration not stated) | –
39 | 1 nM | – | – | – | > 1000 | > 1000 | – | – | CS(=O)(=O)c1ccccc1-c1ccc(N2CCCC(N(CC(=O)O)S(=O)(=O)c3ccc4cc(Cl)ccc4c3)C2=O)c(F)c1 (configuration not stated) | 250 µM
40 | 3200 nM | – | – | – | > 1000 | > 1000 | – | – | CS(=O)(=O)c1ccccc1-c1ccc(N2CCCC(NS(=O)(=O)Cc3ccccc3)C2=O)c(F)c1 (configuration not stated) | –
41 | 0.037 nM | – | – | – | > 1000 | > 1000 | 0.1 ×10⁻⁶ cm/s | – | CNC(=O)CN(C1CCCN(c2ccc(-n3ccccc3=O)cc2F)C1=O)S(=O)(=O)c1cc2ccc(Cl)nc2s1 (configuration not stated) | 4.2 µM
42 | 18 nM | – | – | – | > 1000 | > 1000 | – | – | CS(=O)(=O)c1ccccc1-c1ccc(N2CCCC(NS(=O)(=O)c3cccc4ccc(Cl)cc34)C2=O)c(F)c1 (configuration not stated) | –
43 | 560 nM | – | – | – | > 1000 | > 1000 | – | – | COc1ccc(C(=O)NC2CCCN(c3ccc(-c4ccccc4S(C)(=O)=O)cc3F)C2=O)cc1 (configuration not stated) | –
44 | 61 nM | – | – | – | > 1000 | > 1000 | – | – | CS(=O)(=O)c1ccccc1-c1ccc(N2CCCC(NS(=O)(=O)c3ccc(Cl)c(Cl)c3)C2=O)c(F)c1 (configuration not stated) | –
45 | 73 nM | – | – | – | > 1000 | > 1000 | – | – | CS(=O)(=O)c1ccccc1-c1ccc(N2CCCC(NS(=O)(=O)c3ccc4ncccc4c3)C2=O)c(F)c1 (configuration not stated) | –
46 | 650 nM | – | – | – | > 1000 | > 1000 | – | – | CS(=O)(=O)c1ccccc1-c1ccc(N2CCCC(NS(=O)(=O)c3cc(Cl)ccc3Cl)C2=O)c(F)c1 (configuration not stated) | –
